Source: PubChem BioAssay
Calls of active or inactive are those of the source.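 How the source made its calls, unless noted: active means viability at or below 10% of carrier control in both of two separate runs; inconclusive means viability at or below 10% in only one of the two runs; inactive means the rest.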

What was measured:
[1] = reducers of endogenous Her2 protein level, primary screen, SKBR3 breast tumor cells, AlphaScreen, ATP viability (AID 461;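 active means Her2 level under about 52% in both replicate screens, with viability over 70% of control, limit read from the data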;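 on Her2 level: lower value means less Her2 protein in the cells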;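 on viability: percent of carrier control wells set as 100% viability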); details: 18-24 h, measured here: SKBR3 viability, ATP luminescence, at 10 µM
[2] = molecular target: Receptor tyrosine-protein kinase erbB-2 (Homo sapiens) (UniProt P04626); test: as above; details: 18-24 h, at 10 µM, stronger effect = lower value
Chain of Receptor tyrosine-protein kinase erbB-2 (Homo sapiens) (P04626 whole entry, looked up): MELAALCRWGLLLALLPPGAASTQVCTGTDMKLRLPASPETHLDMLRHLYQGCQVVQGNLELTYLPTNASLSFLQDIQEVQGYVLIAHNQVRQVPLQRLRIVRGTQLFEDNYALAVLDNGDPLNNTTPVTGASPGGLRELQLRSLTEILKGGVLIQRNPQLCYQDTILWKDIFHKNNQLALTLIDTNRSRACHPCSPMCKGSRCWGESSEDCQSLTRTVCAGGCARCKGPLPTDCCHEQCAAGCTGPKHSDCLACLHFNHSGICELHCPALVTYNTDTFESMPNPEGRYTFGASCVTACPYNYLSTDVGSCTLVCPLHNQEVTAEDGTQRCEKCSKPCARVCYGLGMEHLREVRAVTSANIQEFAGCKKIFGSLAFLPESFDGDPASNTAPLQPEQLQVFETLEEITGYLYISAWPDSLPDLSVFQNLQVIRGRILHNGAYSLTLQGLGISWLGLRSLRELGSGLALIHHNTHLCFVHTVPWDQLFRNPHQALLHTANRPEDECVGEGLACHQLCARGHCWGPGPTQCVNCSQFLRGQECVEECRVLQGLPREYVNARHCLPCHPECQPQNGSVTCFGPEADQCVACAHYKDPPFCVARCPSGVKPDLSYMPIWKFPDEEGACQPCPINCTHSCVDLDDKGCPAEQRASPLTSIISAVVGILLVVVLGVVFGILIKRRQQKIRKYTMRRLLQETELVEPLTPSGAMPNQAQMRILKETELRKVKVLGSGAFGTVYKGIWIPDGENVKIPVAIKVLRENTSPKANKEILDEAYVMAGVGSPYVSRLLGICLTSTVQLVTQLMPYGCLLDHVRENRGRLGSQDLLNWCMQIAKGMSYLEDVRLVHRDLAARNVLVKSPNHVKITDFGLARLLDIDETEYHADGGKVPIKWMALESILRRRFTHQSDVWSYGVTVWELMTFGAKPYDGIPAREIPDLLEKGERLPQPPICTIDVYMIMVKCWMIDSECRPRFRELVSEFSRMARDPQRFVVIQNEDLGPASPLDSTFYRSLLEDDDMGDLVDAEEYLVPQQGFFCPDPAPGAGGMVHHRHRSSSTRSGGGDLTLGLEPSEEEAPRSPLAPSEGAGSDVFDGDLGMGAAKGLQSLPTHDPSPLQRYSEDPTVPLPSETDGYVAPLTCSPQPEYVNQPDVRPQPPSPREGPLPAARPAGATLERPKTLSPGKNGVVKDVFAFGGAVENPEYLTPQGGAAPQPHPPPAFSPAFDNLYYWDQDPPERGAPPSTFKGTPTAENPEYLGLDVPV

[3] = SK-BR-3 cell growth inhibitors, pilot screen, 24 h, human (AID 572); details: SK-BR-3 viability, CellTiter-Glo luminescence, at 10 µM, stronger effect = lower value;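 further: compound exposure lasted between 18 and 24 h rather than exactly 24 h; 100% = carrier-treated control wells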
[4] = HUVEC growth inhibition – cell-based, human, primary screen (AID 575;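 active means viability at or below 30% in both replicate assays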;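 further: 100% = median of untreated cell wells with 0.1% DMSO on each plate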); details: HUVEC proliferation, CellTiter-Glo luminescence, 72 h; at 10 µM; stronger effect = lower value
In short: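 Material: primary human umbilical vein endothelial cells / Schedule: 72 h exposure, 37 °C, 5% CO2, 30 min RT equilibration / Signal: ATP-based CellTiter-Glo luminescent read / Read-out basis: percent of median DMSO-control luminescence / Control set: 32 DMSO-only cell-control wells (high), 32 MePR drug-control wells (low) per plate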

[5] = growth inhibitors of H69AR lung tumor, primary screen, human, duplicate replicates (AID 580;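 active means viability at or under a set limit in both replicates, limit being median viability minus 3 SD, cut at about 48% in these data, passing the limit was not always enough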;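 further: 100% = mean luminescence of untreated wells and 0% = no signal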); details: H69AR lung tumor cells viability, ATP luminescence, 72 h; at 10 µM; stronger effect = lower value
[6] = reversal of MRP1-mediated doxorubicin resistance, pilot screen, H69AR cells, doxorubicin co-treatment (AID 601;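 active means viability loss from added drug above about 55%, and viability with drug at most 40%, in both replicates, limit read from the data, passing the limit was not always enough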); details: CellTiter-Glo, 72 h, at 10 µM; for differential viability (reversal): stronger effect = higher value
[7] = 384-well plate pilot, post-Golgi transport modulator project, inhibition of yeast transport mutant growth (AID 636; in the data active means inhibition above about 31%); details: absorbance 615 nm, about 18 h, stronger effect = higher value
[8] = growth suppression of yeast trafficking mutant, preliminary HTS, modulators of trafficking downstream of Golgi apparatus project, 1536-format plate, OD 615 nm (AID 637; in the data active means inhibition above about 30%); details: yeast transport mutant growth, absorbance 615 nm, 18 h; stronger effect = higher value
[9] = H69AR cells + 2 uM doxorubicin, measured here: viability with 2 uM doxorubicin, stronger effect = lower value
[10] = H69AR cells, compound alone cytotoxicity

Compound | viability [1] | Her2 level [2] | viability [3] | viability [4] | viability [5] | differential viability (reversal) ([6]; H69AR cells + 2 uM doxorubicin) | viability [6, 9] | viability [6, 10] | inhibition [7] | inhibition [8]
Cn1c(=N)n(CC(=O)O)c2ccccc21 | 108% | 100% (inactive) | 108% (inactive) | 91.5% (inactive) | 96.2% (inactive) | 6.81% (inactive) | 89.4% | 96.2% | -5.97% (inactive) | -5.4% (inactive)
CSCCC(NS(=O)(=O)c1ccc2c(c1)oc(=O)n2C)C(=O)NC1CCCCC1 (stereo not given) | 91% | 110% (inactive) | 91% (inactive) | 87.4% (inactive) | 103% (inactive) | 12.6% (inactive) | 90.1% | 103% | 0.9% (inactive) | -3.17% (inactive)
CCCn1c(N)c(C(=O)CSc2nnc(Cc3ccccc3)o2)c(=O)n(C)c1=O | 104% | 90.5% (inactive) | 104% (inactive) | 75.2% (inactive) | 84.6% (inactive) | -13.6% (inactive) | 98.2% | 84.6% | 0.65% (inactive) | 3.93% (inactive)
CCN(C(=O)c1cc(Cl)ccc1OC)C1CCCCC1 | 86.5% | 104% (inactive) | 86.5% (inactive) | 101% (inactive) | 83.8% (inactive) | -10.6% (inactive) | 94.4% | 83.8% | -2.86% (inactive) | -2.5% (inactive)
Cc1ccc(-c2cn3nc(C)c(C)nc3n2)cc1 | 106% | 94% (inactive) | 106% (inactive) | 75.4% (inactive) | 85.5% (inactive) | 4% (inactive) | 81.5% | 85.5% | -4.93% (inactive) | 0% (inactive)
CC1CCN(C(=O)C2CCN(S(=O)(=O)c3cnc[nH]3)CC2)CC1 | 98% | 93% (inactive) | 98% (inactive) | 96.5% (inactive) | 103% (inactive) | 7.72% (inactive) | 95.3% | 103% | -4.61% (inactive) | 3.87% (inactive)
O=C(Cn1c(=O)n(Cc2ccc3c(c2)OCO3)c(=O)c2ccccc21)N1CCCc2ccccc21 | 87.5% | 80.5% (inactive) | 87.5% (inactive) | 66.5% (inactive) | 82.2% (inactive) | 3.96% (inactive) | 78.3% | 82.2% | -0.39% (inactive) | 1.8% (inactive)
O=C(CNS(=O)(=O)c1ccc(Br)s1)N1CCN(c2ncccn2)CC1 | 98.5% | 116% (inactive) | 98.5% (inactive) | 122% (inactive) | 94.6% (inactive) | -4.04% (inactive) | 98.7% | 94.6% | -4.87% (inactive) | -1.31% (inactive)
C=CCOc1ccc(/C(O)=C2\C(=O)C(=O)N(CCOC)C2c2cccnc2)cc1 (stereo not given) | 99% | 94.5% (inactive) | 99% (inactive) | 107% (inactive) | 103% (inactive) | 14.8% (inactive) | 88.4% | 103% | -6.89% (inactive) | 1.17% (inactive)
O=c1c2cc(N3CCOCC3)ccc2[nH]c(=S)n1CCCN1CCCCC1 | 83.5% | 93.5% (inactive) | 83.5% (inactive) | 84.9% (inactive) | 95.9% (inactive) | 4.74% (inactive) | 91.2% | 95.9% | -4.59% (inactive) | -8.36% (inactive)
Cc1noc(C)c1S(=O)(=O)N1CCCC(C(=O)NCCc2ccc(Cl)cc2)C1 (stereo not given) | 89% | 82% (inactive) | 89% (inactive) | 98.1% (inactive) | 97.1% (inactive) | 5.35% (inactive) | 91.7% | 97.1% | -5.34% (inactive) | 4.76% (inactive)
CCOC(=O)CSc1nc2c(c(-c3ccc(C)o3)c1C#N)CCCC2 | 89.5% | 88.5% (inactive) | 89.5% (inactive) | 65.8% (inactive) | 73.8% (inactive) | 6.76% (inactive) | 67% | 73.8% | 0.26% (inactive) | -2.46% (inactive)
Cc1cc(C(=O)NCCCN2CCOCC2)n(-c2ccccc2)n1 | 94.5% | 100% (inactive) | 94.5% (inactive) | 106% (inactive) | 102% (inactive) | 9.44% (inactive) | 92.2% | 102% | -2.27% (inactive) | 3.61% (inactive)
COc1cc(NC(=O)c2cc(OC)c(OC)c(OC)c2)c(OC)cc1NC(=O)CN1CCCCC1 | 86.5% | 68.5% (inactive) | 86.5% (inactive) | 67.9% (inactive) | 65.9% (inactive) | -11.7% (inactive) | 77.6% | 65.9% | -5.27% (inactive) | -7.5% (inactive)
O=c1c(CN2CCN(Cc3ccccc3)CC2)coc2ccc(Cl)cc12 | 90% | 85.5% (inactive) | 90% (inactive) | 100% (inactive) | 95.7% (inactive) | 12.5% (inactive) | 83.3% | 95.7% | -4.81% (inactive) | -6.89% (inactive)
Cc1nn(-c2ccccc2)c2sc(C(=O)N3CCOCC3)cc12 | 88.5% | 84.5% (inactive) | 88.5% (inactive) | 71.9% (inactive) | 87.3% (inactive) | -2.3% (inactive) | 89.6% | 87.3% | -6% (inactive) | -0.48% (inactive)

Compound | viability [1] | Her2 level [2] | viability [3] | viability [4] | viability [5] | differential viability (reversal) ([6]; H69AR cells + 2 uM doxorubicin) | viability [6, 9] | viability [6, 10] | inhibition [7] | inhibition [8]
Cc1nc2ncnn2c(N2CCC(C(=O)NC3CCCC3)CC2)c1Cc1ccccc1 | 88% | 95% (inactive) | 88% (inactive) | 91.5% (inactive) | 73.6% (inactive) | 37.8% (inactive) | 35.8% | 73.6% | -5.48% (inactive) | -4.76% (inactive)
CC(C)OC(=O)C(CC(=O)O)NCc1ccccc1 (stereo not given) | 98% | 91.5% (inactive) | 98% (inactive) | 97.5% (inactive) | 91.6% (inactive) | 3.69% (inactive) | 88% | 91.6% | -2.63% (inactive) | -1.29% (inactive)
O=C(Nc1nc2c(s1)CCc1ccccc1-2)c1cccs1 | 102% | 74% (inactive) | 102% (inactive) | 72.2% (inactive) | 82.9% (inactive) | -4.96% (inactive) | 87.9% | 82.9% | -3.33% (inactive) | 8.41% (inactive)
O=c1oc2ccccc2n1CCc1ccccc1 | 109% | 97.5% (inactive) | 109% (inactive) | 84.6% (inactive) | 93.7% (inactive) | 9.07% (inactive) | 84.6% | 93.7% | -5.92% (inactive) | 0.98% (inactive)
Cn1c(=O)c2c(nc(Oc3ccc4c(c3)OCO4)n2Cc2ccc(F)cc2)n(C)c1=O | 79.5% | 74.5% (inactive) | 79.5% (inactive) | 72.1% (inactive) | 74.7% (inactive) | -8.34% (inactive) | 83% | 74.7% | -2.84% (inactive) | 3.49% (inactive)
CCOC(=O)c1nnn(CC(=O)Nc2cccc(F)c2)c1C(=O)OCC | 112% | 95% (inactive) | 112% (inactive) | 100% (inactive) | 96.2% (inactive) | 3.89% (inactive) | 92.4% | 96.2% | -1.04% (inactive) | -6.35% (inactive)
CCn1cc(C(=O)O)c(=O)c2cc(F)c(N3CCN(C(=O)Nc4ccccc4)CC3)cc21 | 108% | 92% (inactive) | 108% (inactive) | 111% (inactive) | 79.5% (inactive) | -1.55% (inactive) | 81.1% | 79.5% | -3.87% (inactive) | 0% (inactive)
COc1ccc(-c2nnc(SCC(=O)c3cc(C)n(Cc4cccs4)c3C)o2)cc1 | 99.5% | 114% (inactive) | 99.5% (inactive) | 90.9% (inactive) | 87.5% (inactive) | 1.84% (inactive) | 85.7% | 87.5% | 2.6% (inactive) | 18.2% (inactive)
O=S(=O)(CCOc1ccccc1)c1nc2ccccc2[nH]1 | 104% | 18.5% (active) | 104% (inactive) | 54.7% (inactive) | 1.98% (active) | 0.22% (inactive) | 1.77% | 1.98% | -3.95% (inactive) | 3.11% (inactive)
Cc1cc2c(c(=O)n1CCc1ccccc1)C(C(C)C)C(C#N)=C(N)O2 (stereo not given) | 95% | 87% (inactive) | 95% (inactive) | 93.9% (inactive) | 83.5% (inactive) | -9.34% (inactive) | 92.8% | 83.5% | -4.87% (inactive) | 2.79% (inactive)
Cc1ccc(C2c3sc(=O)[nH]c3SC3C(=O)NC(=O)C32)cc1 (stereo not given) | 94% | 87% (inactive) | 94% (inactive) | 111% (inactive) | 105% (inactive) | 6.17% (inactive) | 99.2% | 105% | -5.62% (inactive) | -4.29% (inactive)
COC(=O)c1ccc(NC(=O)C(C)N2C(=O)c3ccccc3C2=O)cc1 (stereo not given) | 109% | 94% (inactive) | 109% (inactive) | 108% (inactive) | 108% (inactive) | 14.8% (inactive) | 92.8% | 108% | 0.41% (inactive) | -3.65% (inactive)
O=C(OCC(=O)c1cccs1)C1=COCCO1 | 89% | 102% (inactive) | 89% (inactive) | 91.6% (inactive) | 89.1% (inactive) | 1.52% (inactive) | 87.6% | 89.1% | -0.38% (inactive) | -1% (inactive)
Cc1cccc(C(OC(=O)c2ccco2)C(=O)NCc2ccccc2)n1 (stereo not given) | 102% | 90% (inactive) | 102% (inactive) | 86.6% (inactive) | 96.1% (inactive) | 7.79% (inactive) | 88.3% | 96.1% | -2.03% (inactive) | -1.64% (inactive)
CCC1CCCCN1S(=O)(=O)c1ccc(C(=O)Nc2nnc(-c3cccs3)o2)cc1 (stereo not given) | 79.5% | 91.5% (inactive) | 79.5% (inactive) | 3.2% (active) | 16.7% (active) | -28.1% (inactive) | 44.9% | 16.7% | -8.68% (inactive) | 9.64% (inactive)
